Source: PubChem
A selection: hits, their analogues and other compounds. The true share with any hit is near 1.2%.
IDE act – human IDE activators in live cells, primary screen, fluorescence polarization, HEK cells, FAbeta-B substrate. activation, % at 5.96 µM. FAbeta-B cleavage; 0% vehicle, 100% cell-free pure enzyme wells. Insulin-degrading enzyme (Homo sapiens), P14735. hit rate 0.073% among 340,000. AID 493087, 2011;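 active = activation above the mean of all tested compounds plus 3 SD, set per screening campaign, cut at about 17% in these data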
Target sequence (P14735 whole entry, looked up): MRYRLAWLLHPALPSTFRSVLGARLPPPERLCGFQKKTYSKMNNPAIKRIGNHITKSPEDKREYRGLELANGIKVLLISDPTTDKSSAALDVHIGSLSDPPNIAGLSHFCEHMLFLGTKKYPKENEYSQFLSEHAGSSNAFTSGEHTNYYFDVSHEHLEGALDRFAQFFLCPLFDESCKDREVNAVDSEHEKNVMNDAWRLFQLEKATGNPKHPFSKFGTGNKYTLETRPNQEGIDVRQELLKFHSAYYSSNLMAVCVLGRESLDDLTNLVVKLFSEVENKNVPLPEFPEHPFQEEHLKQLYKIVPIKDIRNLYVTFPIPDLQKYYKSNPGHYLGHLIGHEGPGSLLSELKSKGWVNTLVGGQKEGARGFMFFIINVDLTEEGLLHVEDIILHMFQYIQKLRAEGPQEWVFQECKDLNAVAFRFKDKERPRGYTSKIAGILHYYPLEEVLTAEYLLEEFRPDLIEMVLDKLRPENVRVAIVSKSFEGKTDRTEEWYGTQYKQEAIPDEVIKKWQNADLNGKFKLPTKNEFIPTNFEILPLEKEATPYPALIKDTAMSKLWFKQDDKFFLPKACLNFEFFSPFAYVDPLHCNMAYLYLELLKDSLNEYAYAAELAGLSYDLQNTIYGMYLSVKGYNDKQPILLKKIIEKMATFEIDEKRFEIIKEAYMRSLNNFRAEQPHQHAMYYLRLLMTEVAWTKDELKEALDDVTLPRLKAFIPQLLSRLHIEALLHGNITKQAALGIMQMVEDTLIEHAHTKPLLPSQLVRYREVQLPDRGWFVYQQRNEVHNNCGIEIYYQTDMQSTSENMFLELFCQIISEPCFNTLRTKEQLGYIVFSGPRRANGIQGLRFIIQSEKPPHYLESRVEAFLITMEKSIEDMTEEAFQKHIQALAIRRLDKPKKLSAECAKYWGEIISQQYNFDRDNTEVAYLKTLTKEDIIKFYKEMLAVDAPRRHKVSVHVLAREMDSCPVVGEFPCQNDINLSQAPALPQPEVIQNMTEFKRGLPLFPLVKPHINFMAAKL
PREPL inh – PREPL enzyme inhibitors, primary screen, biochemical, fluorescence polarization; hit rate 0.68% among 320,000; inhibition, % at 5.96 µM; Prolyl endopeptidase-like (Homo sapiens), Q4J6C6; recombinant PREPL, fluorescence polarization activity-based probe; in the data active = inhibition above about 43%;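 also: 0% = enzyme with DMSO and 100% = wells lacking enzyme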
IDE cell inh – human IDE inhibitors in live cells, primary screen, fluorescence polarization, HEK cells, FAbetaB substrate; Insulin-degrading enzyme (Homo sapiens), P14735; FAbetaB cleavage; inhibition, % at 5.59 µM; hit rate 0.41% among 320,000; AID 434962, 2010;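 active = percent inhibition above the average of all tested compounds plus 3 SD, set per screening campaign, cut at about 16% in these data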;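 also: IDE supplied by intact live HEK cells; FP after avidin binding of uncleaved biotin substrate so inhibition keeps polarization high; 0% = DMSO wells and 100% = 60 µM reference IDE inhibitor Ii1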
ASAP1 inh – inhibitors of human ASAP1 ArfGAP activity, primary screen, biochemical, fluorescence polarization; inhibition, % at 16.5 µM; Arf-GAP with SH3 domain, ANK repeat and PH domain-containing protein 1 (Homo sapiens), …; hit rate 0.19% among 360,000; ASAP1-stimulated ARF1 GTP hydrolysis, GDP FP detection; AID 624377, 2012; in the data active = inhibition above about 25%;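 also: 0% = vehicle with enzyme and substrate and 100% = no enzyme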
ARFGAP1 inhibitor – inhibitors of rat ARFGAP1 GAP activity, primary screen, biochemical, fluorescence polarization, GDP tracer | ADP-ribosylation factor GTPase-activating protein 1 (Rattus norvegicus), Q62848 | Arfgap1-stimulated ARF1 GTP hydrolysis, GDP FP detection | inhibition, % at 16.5 µM | hit rate 0.26% among 360,000 | AID 651572, 2012;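 active = inhibition above a per-plate limit, mean inhibition of low control wells plus 3 SD, cut at about 25% in these data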;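 also: 0% = DMSO wells with enzyme and 100% = wells lacking Arfgap1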
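Assay system: Rat Arfgap1 GAP domain (His6, aa 1-136), purified enzyme | Buffer or medium: HEPES 25 mM pH 7.5, NaCl 150 mM, MgCl2, DTT | Schedule: GTP hydrolysis reaction 2 h at 25 °C | Signal: FP of antibody-bound GDP Alexa 633 tracer, ex 620/em 688 nm | Measure: Percent inhibition of Arfgap1-stimulated GTP hydrolysis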
ASAP1 GAP conf – ASAP1 GAP activity inhibitors, confirmation, biochemical, fluorescence polarization, human, triplicate. shares compounds with ASAP1 inh. ASAP1-stimulated Arf1 GTPase, GDP fluorescence polarization. inhibition, % at 16.5 µM. hit rate 37% among 620. AID 624431, 2012;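 active = mean inhibition over triplicates exceeds the hit threshold derived for the earlier primary screening run, cut at about 25% in these data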
* hit, by the source's call; · = no result shown.

SMILES | IDE act | PREPL inh | IDE cell inh | ASAP1 inh | ARFGAP1 inhibitor | ASAP1 GAP conf
CCn1nc(NC(=O)c2ccncc2)c2cc3ccc(C)cc3nc21 | 1.0 | 22.7 | -1.5 | 24.7* | 7.0 | 8.2
COc1cc2c3nnc(-c4ccc(F)cc4)c-3cn(Cc3cccc(C)c3)c2cc1OC | 4.6 | -41.8 | 3.3 | 122.7* | -6.3 | 181.0*
S=C(Nc1ccc2nsnc2c1)N1CCCC1 | 4.3 | -8.0 | 2.8 | 35.3* | 5.9 | -1.8
O=C(NCC1CCCO1)c1ccc[nH]1 (configuration not stated) | 0.4 | 0.4 | 3.0 | 26.9* | 10.2 | -5.0
CC1C(=O)N2CCCc3cc(S(=O)(=O)N4CCN(c5ccc(F)cc5)CC4)cc1c32 (configuration not stated) | 4.8 | 1.2 | -10.0 | -15.2 | 4.2 | ·
C#CCOCCOCCOCCNc1nc(N2CCN(C(=O)CCCCCCCCCCNC(=O)[C@@H](CCSC)n3cc(CCO)nn3)CC2)nc(N2CCN(C(=O)CCCCCCCCCCNC(=O)[C@H](CCSC)n3cc(CCO)nn3)CC2)n1 | 5.1 | -1.5 | 7.6 | 6.7 | -8.8 | ·
CCCc1nc2ccc(NC(C)=O)cc2c(=O)n1Cc1ccc(Cl)cc1 | 1.6 | -56.4 | -0.7 | 27.6* | 9.0 | 13.5
Cc1[nH]c2ccccc2c1CC(=O)Nc1ccc(Nc2cccnc2)c(Br)c1 | · | · | · | 27.1* | 21.4 | 15.9
CCCCCCCCCCCC(=O)c1c(O)cccc1O | -2.2 | 7.5 | 5.3 | 28.0* | 14.1 | 11.1
Cc1cccc(N=Nc2c(N)n[nH]c2-c2ccc(Cl)cc2)c1 | 7.6 | 11.0 | -6.2 | 26.2* | 10.3 | 17.5
C=CCN(CC=C)Cc1cc(=O)oc2cc(C)cc(C)c12 | · | · | · | 13.4 | -1.2 | ·
CCN(CC)c1nc(N)c2c(N)nc(OC)cc2c1C#N | -1.2 | 24.0 | -4.4 | 34.4* | 11.8 | -1.8
COc1ccc2cc1Oc1ccc(cc1)C[C@H]1c3c(cc4c(c3Oc3cc5c(cc3OC)CCN(C)[C@@H]5C2)OCO4)CCN1C | 6.5 | -23.1 | 2.4 | -5.8 | 9.1 | ·
Cc1cc(C)c(C#N)c(SCc2cn3c(C)cccc3n2)n1 | 3.4 | 7.8 | 6.7 | 24.7* | 18.5 | 18.5
O=C1CCn2c1c(O)c1ccccc1c2=O | -0.3 | · | · | 37.3* | 9.3 | 15.4
O=c1cc(-c2ccccc2)[nH]n1-c1ccccc1 | 4.7 | · | · | 5.0 | 7.0 | ·
CC1(C)CC(CCC(=O)Nc2ccc(S(N)(=O)=O)cc2)C(=O)O1 (configuration not stated) | -4.7 | -7.1 | 1.4 | 25.2* | -4.6 | -4.0
Cc1ccc(OCC(=O)N(C)CC(=O)N(CC(C)C)c2c(N)n(CC(C)C)c(=O)[nH]c2=O)c(C)c1 | 1.6 | 1.4 | -0.3 | -4.3 | 2.1 | ·
O=C(O)c1cc2ccc3cccc4ccc(c1)c2c34 | 2.3 | -2.9 | -0.8 | 4.9 | -5.7 | ·
CNC[C@@H](Cc1ccccc1)NC[C@@H](CC1CCCCC1)NCCCc1ccccc1 | 12.9 | 13.8 | 0.4 | 8.9 | 1.5 | ·
COc1cc(/C=C2\SC(=Nc3ccc(O)cc3)NC2=O)cc(OC)c1OC | · | 12.0 | -2.8 | -2.6 | 1.2 | ·
CC(Oc1ccccc1F)C(=O)NNC(=O)c1cccc(S(=O)(=O)N2CCN(C)CC2)c1 (configuration not stated) | 2.5 | 1.4 | -0.2 | -0.1 | -2.5 | ·
COc1ccc(-n2c(SCC(=O)Nc3ccc(NC(C)=O)cc3)nc3ccccc3c2=O)cc1 | -3.7 | 37.1 | -5.4 | 27.3* | 9.6 | 3.7
COc1ccc(Cl)cc1NC(=O)COC(=O)c1cc(C)oc1C | -0.4 | 4.5 | 1.8 | 24.9* | 5.7 | 16.1
COc1ccc(C(=O)Nc2ccc(Cl)cc2C(=O)NCc2ccco2)cc1 | -0.6 | -14.1 | 8.9 | 27.2* | 3.8 | 7.3
SMILES | IDE act | PREPL inh | IDE cell inh | ASAP1 inh | ARFGAP1 inhibitor | ASAP1 GAP conf
Cc1ccc(N(C)S(=O)(=O)c2ccc3[nH]cc(C(=O)NCCCN4CCOCC4)c(=O)c3c2)cc1C | 2.7 | -5.7 | 1.4 | 30.1* | -4.6 | 4.7
CCCn1c(N)c(C(=O)CSc2ncnc3sccc23)c(=O)n(C)c1=O | -5.0 | · | · | 3.4 | 0.5 | ·
Cc1cccc(S(=O)(=O)N2CCC[C@H]2C(=O)N2CCC[C@@H]2C(=O)NCc2ccccc2)c1 | · | · | · | -6.7 | -2.2 | ·
C#CCOCCOCCOCCNc1nc(N2CCN(C(=O)[C@H]([C@@H](C)CC)n3cc([C@@H](N)Cc4ccc(O)cc4)nn3)CC2)nc(N2CCN(C(=O)[C@H](Cc3ccc(O)cc3)n3cc([C@@H](N)C(C)CC)nn3)CC2)n1 (some centres not stated) | -2.4 | 22.7 | -0.4 | 6.4 | 0.3 | ·
NC(=O)c1ccc(N=Nc2c(O)c3ccccc3[nH]c2=O)cc1 | · | 5.4 | 0.4 | · | · | ·
Cc1cc(C)cc(OCC(O)CN2CC(C)OC(C)C2)c1 (configuration not stated) | 3.9 | -11.6 | -6.5 | 16.6 | 3.2 | ·
Cn1cc(SCC(=O)NC2CCCCC2)c2ccccc21 | -2.2 | 2.7 | 1.3 | 26.7* | 15.8 | 13.1
O=C(NCc1ccccc1Cl)[C@H]1CCCN1C(=O)[C@H]1CCCN1C(=O)c1ccccc1 | · | · | · | -6.1 | 0.1 | ·
COc1ccccc1CCn1cnc(-c2cccc(F)c2)c1CC(C)C | · | · | · | -2.2 | -8.7 | ·
Cc1ccc(S(=O)(=O)NCCNc2ccc([N+](=O)[O-])cc2)cc1 | 5.1 | -24.1 | 3.0 | 28.7* | -1.9 | 0.7
COc1cc(NC(=O)Cc2ccccc2)ccc1NC(=O)Cc1ccccc1 | 5.4 | 4.3 | 2.1 | 29.5* | 7.8 | 2.5
CC1=C(SCc2ccccc2)C(=O)c2ccccc2C1=O | -12.1 | · | · | 31.8* | 9.2 | 10.7
O=C(C1CC(=O)N(c2ccc3c(c2)OCCO3)C1)N1CCN(c2ccccc2)CC1 (configuration not stated) | -0.1 | 33.4 | -7.5 | -3.1 | 7.7 | ·
COC(=O)C1=C(C)N(C)C(=NCc2cc(OC)c(OC)c(OC)c2)NC1c1cccc(Cl)c1 (configuration not stated) | · | · | · | -2.2 | 1.2 | ·
COc1nccc(Nc2ccccc2)c1C#N | 3.4 | 2.1 | -5.4 | 28.4* | 1.0 | 5.3
Nc1c(C=C2C=CC(=O)C=C2)c(=O)nc2sc(CC(=O)N3CCOCC3)nn12 | 6.2 | 4.3 | 2.8 | -8.4 | -6.6 | ·
Cc1cc(=O)oc2cc(OCC(=O)Nc3ccccc3C(N)=O)c(Cl)cc12 | -5.6 | 7.6 | 6.4 | 12.6 | 1.7 | ·
Cc1ccc(C(=O)O/N=C/c2c(C)nn(C)c2Cl)cc1 | 4.8 | 38.7 | 1.7 | 26.6* | 3.9 | 0.1
CCOc1ccc(Cl)cc1-c1cc(C(=O)NCCc2ccncc2)[nH]n1 | · | · | · | 4.5 | -0.5 | ·
Cc1nn(C)c(C)c1N1C(=O)c2cccc3c(N)ccc(c23)C1=O | 12.1 | 4.0 | 7.3 | -14.4 | 2.4 | ·
Cc1cccc2cc3c(N)c(C(=O)Nc4ccc(N5CCOCC5)cc4)sc3nc12 | -14.3 | 27.9 | -2.6 | 4.8 | 1.7 | ·
